Laboratory results reported in paper PMC4284021 (The Journal of Pharmacy and Pharmacology, 2014).
Where “and” joins values, the source holds several entries; their conditions need not be identical. Equal entries are not always repeated. Entries after “also recorded” stand apart in the source; their conditions may differ. Marks after values point to notes of the source that are not given here.

Columns and labels:
Type in all cases: in vivo, human
[1] = Multiple-dose pharmacokinetics of evacetrapib in plasma; conditions: for CL/F: geometric mean (CV %)
Procedure, shortened: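 Once-daily oral doses of 10–600 mg for 14–15 days. Sampling: six serial samples on Day 1; 11 through 336 h after the last dose; trough samples on Days 2, 3, 4, 7 and 10. Acidified K2EDTA plasma was extracted by anion-exchange SPE with an isotope-labelled internal standard. Analysis by C18 LC/MS/MS, positive ion, SRM m/z 639→314. Range 1–1000 ng/ml. Parameters by non-compartmental analysis; dose proportionality on Day 14 by power model.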

[2] = tested on: apolipoproteins (apo AI, apo AII, apo B, apo E); test: Apolipoprotein concentrations by immunoturbidimetric methods in healthy subjects; conditions: for Apo AI: Mean % change from baseline (90% CI) / Apo AI: Mean % change vs placebo (90 % CI) / Apo AII: Mean % change from baseline (90% CI) / Apo AII: Mean % change vs placebo (90 % CI) / Apo B: Mean % change from baseline (90% CI) / Apo B: Mean % change vs placebo (90 % CI) / Apo E: Mean % change from baseline (90% CI) / Apo E: Mean % change vs placebo (90 % CI) / Ratio of apo B/apo AI: Mean % change from baseline (90% CI) / Ratio of apo B/apo AI: Mean % change vs placebo (90 % CI): day 14
Procedure, shortened: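 Healthy adults took placebo or test compound (10, 100, 300, 600 mg) as capsules once daily with a low-fat meal for 14–15 days. Apo AI, AII, B and E were measured by immunoturbidimetry on a Roche Modular analyser. Values are percent change from baseline to Day 14, including all randomized subjects given at least one dose.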

HDL-C and LDL-C = test: Emax model of plasma evacetrapib exposure; conditions: model estimate (90% CI)
Procedure, shortened: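 Change from baseline in HDL-C and LDL-C on Day 14 was fitted against steady-state plasma AUC. AUC came from LC/MS/MS and non-compartmental analysis. Model: Emax, the maximal response, and EAUC50, the AUC giving 50% of the maximal response.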

healthy subjects = test: Safety and tolerability monitoring
Procedure, shortened: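 All enrolled subjects were monitored on placebo or once-daily 10–600 mg oral capsules for up to 15 days. Monitoring covered vital signs, serum and plasma electrolytes, plasma renin activity, aldosterone, plasma and salivary cortisol, and adverse events coded by MedDRA 11.0 preferred term.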

[3] = AUC producing 50% of maximal response

Compound: Cc1cc(C)c2c(c1)[C@@H](N(Cc1cc(C(F)(F)F)cc(C(F)(F)F)c1)c1nnn(C)n1)CCCN2C[C@H]1CC[C@H](C(=O)O)CC1 [evacetrapib]
- CL/F ([1]; 10 mg once daily, steady state): 17.5 (21) l/h
- CL/F ([1]; 100 mg once daily, steady state): 21.7 (30) l/h
- CL/F ([1]; 300 mg once daily, steady state): 39.6 (44) l/h
- CL/F ([1]; 600 mg once daily, steady state, n = 24): 43.6 ^e (34) l/h
- levels of evacetrapib 3 weeks after last dose ([1]; 600 mg/day for 14 days, crossover cohort, 3-week washout): undetectable levels; also recorded: complete washout
- dose proportionality of plasma exposure ([1]; 10–600 mg): less than dose-proportional
- mean apparent oral clearance at steady state, range across doses ([1]; 10–600 mg): 17.5 to 43.6 L/h
- AUCt,ss for 600 mg relative to 100 mg ([1]; after 14 daily doses): approximately threefold
- accumulation ratio during multiple dosing ([1]; based on trough concentrations, between Days 1 and 14): 2–2.5
- levels of evacetrapib after 2-week (336 h) washout ([1]; each dose group): returned to levels at or near baseline; also recorded: decreased to near the lower limit of detection
- half-life ([1]; human, plasma, oral): 24 to 44 h
- Tmax ([1]; human, plasma, oral, 10 mg, tmax, 10 mg once daily, steady state, median (range)): 4.02 h
- time to steady state ([1]; once-daily dosing): approximately 10 days
- Apo AI: Mean % change from baseline (90% CI) ([2]; 10 mg/day): 3.53 (−2.23, 9.30) %
- Apo AI: Mean % change vs placebo (90 % CI) ([2]; 10 mg/day): 15.29 (7.74, 22.84) ^** %
- Apo AII: Mean % change from baseline (90% CI) ([2]; 10 mg/day): −1.30 (−5.34, 2.73) %
- Apo AII: Mean % change vs placebo (90 % CI) ([2]; 10 mg/day): 4.29 (−0.90, 9.48) %
- Apo B: Mean % change from baseline (90% CI) ([2]; 10 mg/day): −8.09 (−13.41, −2.77) %
- Apo B: Mean % change vs placebo (90 % CI) ([2]; 10 mg/day): −15.05 (−22.68, −7.43) ^** %
- Apo E: Mean % change from baseline (90% CI) ([2]; 10 mg/day): 19.70 (5.10, 34.30) %
- Apo E: Mean % change vs placebo (90 % CI) ([2]; 10 mg/day): 8.36 (−2.89, 19.60) %
- Ratio of apo B/apo AI: Mean % change from baseline (90% CI) ([2]; 10 mg/day): −6.87 (−12.72, −1.02) %
- Ratio of apo B/apo AI: Mean % change vs placebo (90 % CI) ([2]; 10 mg/day): −26.63 (−34.88, −18.38) ^*** %
- Apo AI: Mean % change from baseline (90% CI) ([2]; 100 mg/day): 24.61 (20.07, 29.15) %
- Apo AI: Mean % change vs placebo (90 % CI) ([2]; 100 mg/day): 36.37 (27.66, 45.08) ^*** %
- Apo AII: Mean % change from baseline (90% CI) ([2]; 100 mg/day): 8.85 (4.69, 13.02) %
- Apo AII: Mean % change vs placebo (90 % CI) ([2]; 100 mg/day): 14.44 (7.16, 21.72) ^** %
- Apo B: Mean % change from baseline (90% CI) ([2]; 100 mg/day): −17.64 (−20.84, −14.43) %
- Apo B: Mean % change vs placebo (90 % CI) ([2]; 100 mg/day): −24.60 (−31.28, −17.92) ^*** %
- Apo E: Mean % change from baseline (90% CI) ([2]; 100 mg/day): 55.81 (36.13, 75.50) %
- Apo E: Mean % change vs placebo (90 % CI) ([2]; 100 mg/day): 44.47 (14.63, 74.30) ^* %
- Ratio of apo B/apo AI: Mean % change from baseline (90% CI) ([2]; 100 mg/day): −31.84 (−35.59, −28.09) %
- Ratio of apo B/apo AI: Mean % change vs placebo (90 % CI) ([2]; 100 mg/day): −51.60 (−59.36, −43.83) ^*** %
- Apo AI: Mean % change from baseline (90% CI) ([2]; 300 mg/day): 28.75 (23.70, 33.80) %
- Apo AI: Mean % change vs placebo (90 % CI) ([2]; 300 mg/day): 40.50 (31.66, 49.34) ^*** %
- Apo AII: Mean % change from baseline (90% CI) ([2]; 300 mg/day): 11.93 (7.75, 16.10) %
- Apo AII: Mean % change vs placebo (90 % CI) ([2]; 300 mg/day): 17.52 (10.86, 24.17) ^*** %
- Apo B: Mean % change from baseline (90% CI) ([2]; 300 mg/day): −18.85 (−22.45, −15.25) %
- Apo B: Mean % change vs placebo (90 % CI) ([2]; 300 mg/day): −25.81 (−32.59, −19.04) ^*** %
- Apo E: Mean % change from baseline (90% CI) ([2]; 300 mg/day): 76.75 (62.23, 91.28) %
- Apo E: Mean % change vs placebo (90 % CI) ([2]; 300 mg/day): 65.40 (40.39, 90.42) ^*** %
- Ratio of apo B/apo AI: Mean % change from baseline (90% CI) ([2]; 300 mg/day): −35.69 (−39.92, −31.46) %
- Ratio of apo B/apo AI: Mean % change vs placebo (90 % CI) ([2]; 300 mg/day): −55.45 (−63.26, −47.63) ^*** %
- decrease in apo B ([2]; 600 mg, Day 14, vs placebo): 26% and 26.1%
- decrease in apo B/AI ratio ([2]; 600 mg, Day 14, vs placebo): 56.5%
- Apo AI: Mean % change from baseline (90% CI) ([2]; 600 mg/day): 29.93 (24.51, 35.35) %
- Apo AI: Mean % change vs placebo (90 % CI) ([2]; 600 mg/day): 42% and 41.7% and 41.69 (32.70, 50.67) ^*** %
- Apo AII: Mean % change from baseline (90% CI) ([2]; 600 mg/day): 12.91 (8.06, 17.77) %
- Apo AII: Mean % change vs placebo (90 % CI) ([2]; 600 mg/day): 18.5% and 18.50 (11.71, 25.29) ^*** %
- Apo B: Mean % change from baseline (90% CI) ([2]; 600 mg/day): −19.17 (−22.94, −15.41) %
- Apo B: Mean % change vs placebo (90 % CI) ([2]; 600 mg/day): −26.14 (−32.97, −19.30) ^*** %
- Apo E: Mean % change from baseline (90% CI) ([2]; 600 mg/day): 85.48 (65.47, 105.49) %
- Apo E: Mean % change vs placebo (90 % CI) ([2]; 600 mg/day): 74.1% and 74.13 (47.95, 100.31) ^*** %
- Ratio of apo B/apo AI: Mean % change from baseline (90% CI) ([2]; 600 mg/day): −36.74 (−41.23, −32.25) %
- Ratio of apo B/apo AI: Mean % change vs placebo (90 % CI) ([2]; 600 mg/day): −56.50 (−64.39, −48.61) ^*** %
- EAUC50 for the HDL-C model (HDL-C and LDL-C; [3]): 4110 ng·h/mL
- EAUC50 for the LDL-C model (HDL-C and LDL-C; [3]): 582 (194 to 1810) ng · h/ml
- maximum theoretical change from baseline for HDL-C (Emax) (HDL-C and LDL-C; after 14 days of dosing): 126%
- maximum theoretical change from baseline for LDL-C (Emax) (HDL-C and LDL-C; after 14 days of dosing): −28.2%
- severity of adverse events (healthy subjects; 10–600 mg): mild to moderate
- tolerability (healthy subjects; 10–600 mg for up to 15 days): generally well tolerated
- changes in routine serum chemistries (liver transaminases, complete blood counts, urinalysis) (healthy subjects; in vivo): No clinically relevant changes
- effect on aldosterone (healthy subjects; multiple daily doses): no effect
- subjects reporting rash-related AEs (discontinued the study) (healthy subjects; two at 300 mg, two at 600 mg): Four
